Laboratory results from ChEMBL document CHEMBL1124759, “Fluoronaphthyridines and quinolones as antibacterial agents. 2. Synthesis and structure-activity relationships of new 1-tert-butyl 7-substituted derivatives” (J Med Chem, 1990).
Converted amounts (≈) assume the structure as drawn.

Legend:
Type in all cases: functional
[1] = test system: Enterococcus faecium; assay: In vitro minimum inhibitory concentration (MIC) against Enterococcus faecium A 24885 at 37 degrees C for 18 h.
Method in brief: (§1)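 Two-fold serial broth dilution in nutrient broth. Inoculum adjusted to 10^6 cfu/mL. Compounds tested from 0.0005 to 250 µg/mL.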

[2] = test system: Klebsiella pneumoniae; assay: Efficacy on systematic infections against Klebsiella pneumoniae A 9664 after oral administration in mice; settings: read-out: PD50
Method in brief: (§2)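 Mice given compound orally after lethal systemic infection. Read-out is the oral dose protecting 50% of mice from death (PD50), reported in mg/kg.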

[3] = test system: Pseudomonas aeruginosa; assay: In vitro minimum inhibitory concentration (MIC) against Pseudomonas aeruginosa A 9843 at 37 degree C for 18 h; method in brief: as §1
[4] = test system: Enterobacter cloacae; assay: In vitro minimum inhibitory concentration (MIC) against Enterobacter cloacae A 9656 at 37 degrees C for 18 h.
[5] = test system: Serratia marcescens; assay: In vitro minimum inhibitory concentration (MIC) against Serratia marcescens A 20019 at 37 degrees C for 18 hr; method in brief: as §1
[6] = test system: Escherichia coli; assay: Efficacy on systematic infections against Escherichia coli A 15119 after oral administration in mice; settings: read-out: PD50; method in brief: as §2
[7] = test system: Klebsiella pneumoniae; assay: In vitro minimum inhibitory concentration (MIC) against Klebsiella pneumoniae A 9664 at 37 degrees C for 18 h.; method in brief: as §1
[8] = test system: Staphylococcus aureus; assay: In vitro minimum inhibitory concentration (MIC) against Staphylococcus aureus Smith A 9537 at 37 degrees C for 18 hr; method in brief: as §1
[9] = test system: Pseudomonas aeruginosa; assay: Efficacy on systematic infections against Pseudomonas aeruginosa A 9843 after oral administration in mice; settings: read-out: PD50; method in brief: as §2
[10] = test system: Escherichia coli; assay: In vitro minimum inhibitory concentration (MIC) against Escherichia coli A 15119 at 37 degrees C for 18 h.; method in brief: as §1
[11] = test system: Enterococcus faecalis; assay: In vitro minimum inhibitory concentration (MIC) against Enterococcus faecalis A 9808 at 37 degrees C for 18 h.; method in brief: as §1
[12] = test system: Staphylococcus aureus; assay: Efficacy on systematic infections against Staphylococcus aureus A 9537 after oral administration in mice; settings: read-out: PD50; method in brief: as §2
[13] = test system: Morganella morganii; assay: In vitro minimum inhibitory concentration (MIC) against Morganella morganii A 15153 at 37 degrees C for 18 h.; method in brief: as §1

Structure (SMILES) | MIC [1] | ED50 [2] | MIC [3] | MIC [4] | MIC [5] | ED50 [6] | MIC [7] | MIC [8] | ED50 [9] | MIC [10] | MIC [11] | ED50 [12] | MIC [13]
CC(C)(C)n1cc(C(=O)O)c(=O)c2cc(F)c(N3CCC(N)C3)nc21.CS(=O)(=O)O (stereo unspecified) | 1 µg/mL | 2.1 mg/kg | 2 µg/mL | 0.13 µg/mL | 0.25 µg/mL | 1.4 mg/kg | 0.25 µg/mL | 0.015 µg/mL | 3.5 mg/kg | 0.13 µg/mL | 0.25 µg/mL | 1.4 mg/kg | 1 µg/mL
CC1CN(c2nc3c(cc2F)c(=O)c(C(=O)O)cn3C(C)(C)C)CCN1C (stereo unspecified) | 4 µg/mL (≈ 10.6 µM) |  | 4 µg/mL (≈ 10.6 µM) | 0.06 µg/mL (≈ 0.159 µM) | 1 µg/mL (≈ 2.66 µM) |  | 0.13 µg/mL (≈ 0.345 µM) | 0.13 µg/mL (≈ 0.345 µM) |  | 0.03 µg/mL (≈ 0.0797 µM) | 1 µg/mL (≈ 2.66 µM) |  | 1 µg/mL (≈ 2.66 µM)
CS(=O)(=O)O.C[C@H]1CN(c2nc3c(cc2F)c(=O)c(C(=O)O)cn3C(C)(C)C)C[C@H]1N | 1 µg/mL | 4.1 mg/kg | 0.5 µg/mL | 0.13 µg/mL | 0.25 µg/mL | 2.4 mg/kg | 0.03 µg/mL | 0.015 µg/mL | 9 mg/kg | 0.25 µg/mL | 0.13 µg/mL | 1.6 mg/kg | 0.5 µg/mL
CN(C)C1CCN(c2nc3c(cc2F)c(=O)c(C(=O)O)cn3C(C)(C)C)C1 (stereo unspecified) | 8 µg/mL (≈ 21.3 µM) |  | 1 µg/mL (≈ 2.66 µM) | 1 µg/mL (≈ 2.66 µM) | 1 µg/mL (≈ 2.66 µM) |  | 0.13 µg/mL (≈ 0.345 µM) | 0.03 µg/mL (≈ 0.0797 µM) |  | 0.25 µg/mL (≈ 0.664 µM) | 0.5 µg/mL (≈ 1.33 µM) |  | 0.5 µg/mL (≈ 1.33 µM)
CC[C@H]1CN(c2nc3c(cc2F)c(=O)c(C(=O)O)cn3C(C)(C)C)C[C@@H]1N.CS(=O)(=O)O | 2 µg/mL |  | 1 µg/mL | 0.03 µg/mL | 0.25 µg/mL |  | 0.06 µg/mL | 0.015 µg/mL |  | 0.03 µg/mL | 0.13 µg/mL |  | 0.25 µg/mL
CC(C)(C)n1cc(C(=O)O)c(=O)c2cc(F)c(N3CCC(CN)C3)cc21 (stereo unspecified) | 0.5 µg/mL (≈ 1.38 µM) |  | 0.5 µg/mL (≈ 1.38 µM) | 0.25 µg/mL (≈ 0.692 µM) | 2 µg/mL (≈ 5.53 µM) |  | 0.25 µg/mL (≈ 0.692 µM) | 0.03 µg/mL (≈ 0.083 µM) |  | 0.25 µg/mL (≈ 0.692 µM) | 0.25 µg/mL (≈ 0.692 µM) |  | 2 µg/mL (≈ 5.53 µM)
CC(C)(C)n1cc(C(=O)O)c(=O)c2cc(F)c(N3CCC(CN)C3)nc21 (stereo unspecified) | 2 µg/mL (≈ 5.52 µM) |  | 1 µg/mL (≈ 2.76 µM) | 0.5 µg/mL (≈ 1.38 µM) | 2 µg/mL (≈ 5.52 µM) |  | 0.25 µg/mL (≈ 0.69 µM) | 0.03 µg/mL (≈ 0.0828 µM) |  | 0.5 µg/mL (≈ 1.38 µM) | 0.25 µg/mL (≈ 0.69 µM) |  | 1 µg/mL (≈ 2.76 µM)
